GI50 data for 10 compounds are collected here from ChEMBL document CHEMBL2331156, “Growth inhibition of human colon carcinoma cells by sesquiterpenoids and tetralones of Zygogynum calothyrsum” (2013).

For one experiment, the system named is KM12. As to the kind of experiment: Cytotoxicity against human KM12 cells after 48 hrs by XTT assay. The format is functional. Particulars: KM12, 48 h. The essentials: (§1)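 Two-day XTT colorimetric assay run on COLO205 and KM12 in parallel. Cells kept in RPMI-1640 with phenol red, 2mM L-glutamine and 10% FBS at 37 °C, 5% CO₂, and discarded after 25 passages. For the assay, cells were harvested into phenol-red-free medium without antibiotics and plated at 5,000 cells/well. After 24 hrs of incubation, samples were added as eight 2-fold serial dilutions. Values are the average of at least two tests.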

The test system of another experiment is COLO 205. As to the kind of experiment: Cytotoxicity against human COLO205 cells after 48 hrs by XTT assay. The class given is functional. Particulars: COLO 205, 48 h. In a few lines:
as §1

Regarding `CC1(C)CC[C@@H](OC(=O)/C=C/c2ccc(O)cc2)[C@]2(C)[C@@H]3C(=CC[C@@H]12)CO[C@@H]3O`, the concentration for 50% growth inhibition (GI50) with KM12 was found to be 14 µM; in the experiment on COLO 205, 18 µM.
Turning to `CC1(C)CC[C@@H](OC(=O)/C=C/c2ccc(O)cc2)[C@]2(C)[C@@H]3C(=CC[C@@]12O)CO[C@@H]3O`, the values for the GI50 in the experiment with KM12 and in the experiment on COLO 205 were 25 µM and 29 µM, respectively.
In the same order, the values of `CO[C@H]1O[C@H](OC)[C@H]2C1=CC[C@H]1C(C)(C)CC[C@@H](OC(=O)/C=C/c3ccc(O)cc3)[C@]21C` are > 45 µM and > 45 µM.
On the same counts, the results for `CC1(C)CC[C@@H](OC(=O)/C=C/c2ccc(O)cc2)[C@]2(C)[C@@H](C=O)C(C=O)=CC[C@@H]12` are 25 µM and 29 µM.
In the same order, the values of `C=C(C)C1Cc2c(cc3c(c2O)C(=O)C[C@H](c2ccc(O)cc2)C3)O1` (stereo not given in full) are 29 µM and 35 µM.
With `COc1ccc([C@H]2CC(=O)c3c(cc4c(c3O)C=CC(C)(C)O4)C2)cc1O`, the results for the GI50 in the experiment on KM12 and in the experiment with COLO 205 were 17 µM and 11 µM, respectively.
For `COc1cc(O)c2c(c1)C[C@@H](c1ccc(O)c(O)c1)CC2=O` [CALOTHYRLONE A], the GI50 in the experiment on KM12 and in the experiment on COLO 205 was > 67 µM each time.
Consider `CC1(C)CCC[C@]2(C)[C@H]3COC(=O)C3=CC[C@@H]12` [CINNAMOLIDE], for which the concentration for 50% growth inhibition (GI50) in the experiment with KM12 and with COLO 205 was > 85 µM each time.
Regarding `C=C(C)C1Cc2c(cc3c(c2O)C(=O)C[C@H](c2ccc(O)c(O)c2)C3)O1` (stereo not given in full) [ISOZYGOLONE A], the GI50 with KM12 and in the experiment with COLO 205 was 32 µM each time.
Take `CC1(C)C=Cc2c(cc3c(c2O)C(=O)C[C@H](c2ccc(O)c(O)c2)C3)O1` [ZYGOLONE A]: the GI50 in the experiment on KM12 was 14 µM; with COLO 205, 17 µM.
